# PDI turbidity – inhibitors of human PDI, primary screen, biochemical, turbidity, single point, plate reader; Protein disulfide-isomerase (Homo sapiens), P07237; PDI insulin aggregation turbidity, A650, 90 min; inhibition, % at 10 µM; hit rate 0.052% among 350,000;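 active = mean inhibition across replicates of 30% or more, whatever share of single replicates reach that level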
# FGF22 binding – binders of human FGF22 protein, primary screen, FGF22 synaptogenesis inhibitor project, biophysical, thermal shift, single point; hit rate 1.5% among 340,000; recombinant FGF22 thermal shift, SYPRO orange fluorescence; percent of sucrose octasulfate shift, DMSO zero; Fibroblast growth factor 22 (Homo sapiens), Q9HCT0; activity (Tm shift, normalised), % at 9.99 µM;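 active = mean Tm shift, scaled 0 neutral to 100 positive control, at about 1.3% or above, every replicate too, limit read from the data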
# ERp5 block – inhibitors of ERp5-driven insulin aggregation, primary screen, biochemical, turbidity, absorbance 650 nm, single point. inhibition, % at 9.99 µM. 90 min. hit rate 0.05% among 350,000. Protein disulfide-isomerase A6 (Homo sapiens), Q15084;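 active = mean replicate inhibition above about 25%, with every replicate also reaching it, limit read from the data, passing the limit was not always enough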
# MLL AF4-AF9 inh – inhibitors of AF4 peptide binding to AF9, primary screen, biochemical, AlphaScreen, biotin-AF4 peptide, FLAG-AF9, single point; Protein AF-9 (Homo sapiens), P42568; hit rate 0.47% among 350,000; inhibition, % at 10 µM;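 active = every replicate reaching a set inhibition limit, whatever the replicate mean, cut at about 25% in these data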
# Target sequence (P42568 whole entry, looked up): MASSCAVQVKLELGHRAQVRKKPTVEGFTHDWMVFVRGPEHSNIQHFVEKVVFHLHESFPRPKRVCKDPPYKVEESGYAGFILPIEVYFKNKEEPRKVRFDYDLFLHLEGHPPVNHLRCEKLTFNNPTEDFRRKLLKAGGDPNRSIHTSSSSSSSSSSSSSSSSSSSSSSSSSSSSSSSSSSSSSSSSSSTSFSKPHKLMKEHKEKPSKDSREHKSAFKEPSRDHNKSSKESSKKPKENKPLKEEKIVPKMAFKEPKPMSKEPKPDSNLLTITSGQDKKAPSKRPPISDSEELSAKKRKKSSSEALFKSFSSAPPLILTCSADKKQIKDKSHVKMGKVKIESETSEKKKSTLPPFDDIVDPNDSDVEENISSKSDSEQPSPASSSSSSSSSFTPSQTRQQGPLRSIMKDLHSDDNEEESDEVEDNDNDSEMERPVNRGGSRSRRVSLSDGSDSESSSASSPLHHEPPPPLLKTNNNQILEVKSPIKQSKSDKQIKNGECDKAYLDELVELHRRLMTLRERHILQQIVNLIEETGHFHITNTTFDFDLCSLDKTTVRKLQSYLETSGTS
# ARNT-TACC3 inh – disruptors of ARNT/TACC3 protein interaction, primary screen, biochemical, AlphaScreen, single concentration; AlphaScreen His-ARNT PAS-B/GST-TACC3 binding, luminescence; TACC3 fragment carries E629A point mutation; inhibition, % at 9.99 µM; hit rate 0.66% among 390,000; Transforming acidic coiled-coil-containing protein 3 (Homo sapiens), Q9Y6A5;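 active = mean inhibition of replicates at least 50% and at least half of replicates each reaching 50%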
# FN deposit inh – inhibitors of fibronectin matrix deposition, primary screen, AH1F cells, Alexa488-fibronectin fluorescence, plate reader. inhibition, % at 12.6 µM. hit rate 0.086% among 350,000. AH1F fibroblasts, overnight;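 active = mean inhibition across replicates of 30% or more, regardless of how many single replicates reach that level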
#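 Material: AH1F fibroblast monolayer depositing Alexa488-labelled fibronectin into matrix / Amount: 10000 AH1F cells per well / Signal: fluorescence 485/525 nm / Medium: DMEM, 2% serum / Compound: single dose, pinned / Incubation: 1 h cell adhesion before compound, then overnight fibronectin incubation / Reagent: Alexa488-FN, 24 nM final / Read-out: inhibition of fibronectin deposition signal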
# Hits are given with their value; n = inactive; u = inconclusive; x = not tested or not shown. An excerpt weighted towards active compounds, which were near 2.1% of everything screened.
SMILES,PDI turbidity,FGF22 binding,ERp5 block,MLL AF4-AF9 inh,ARNT-TACC3 inh,FN deposit inh
O=C(Nc1ccccc1)OCCOc1ccc(Cl)cc1Cl,n,43.9,n,n,n,n
COc1ccc2c3c(n(C)c2c1)[C@H](CO)N(CC1CCCCC1)CC31CCN(C(=O)CN(C)C)CC1,x,n,n,n,x,x
O=C(CN1CCCCC1)NC(=O)NC1CCCC1,n,43,n,n,n,n
Cc1noc(C)c1NC(=O)N(C)C[C@H]1OCCCC[C@H](C)Oc2ccc(NC(=O)NC3CCCCC3)cc2C(=O)N([C@@H](C)CO)C[C@@H]1C,x,1.4,n,n,n,n
COc1ccc(NC(=O)CNC(=O)Cn2c(C)cc3ccccc3c2=O)c(OC)c1,n,43,n,n,n,n
CCN(C(C)=O)c1cnc(C=NNC(N)=S)c2ccccc12,n,n,n,n,86,n
COC(=O)c1cccc(-c2ccc(C(c3c(C)[nH][nH]c3=O)c3c(C)[nH][nH]c3=O)o2)c1,n,n,n,n,63.7,n
Cc1sc(NC(=O)Cn2cnnn2)nc1-c1ccc(Cl)cc1,n,43.0,n,n,n,n
CCCOc1ccc(/C=C/C(=O)O)cc1OC,n,n,n,n,n,x
Cc1ccc(N=c2c([N+](=O)[O-])nn(-c3ccc4c(c3)OCCO4)n2O)cc1F,n,43,n,n,n,n
CC1=Nc2cccc3cccc(c23)N1,n,x,x,x,n,n
CCN(CC)C(=O)C(=O)c1cn(CC(=O)NCC2CCCO2)c2ccccc12 (centres undefined),n,44,n,n,n,n
C[C@H](CO)N1C[C@H](C)[C@H](CN(C)CC2CC2)OCc2cnnn2CCCC1=O,x,n,n,n,n,n
C[C@H](CO)N1C[C@H](C)[C@@H](CN(C)C(=O)C2CC2)Oc2ncc(Br)cc2C1=O,x,x,x,x,x,n
CC(C)(C)NC(=O)NC(=O)CN1CCN(C(c2ccccc2)c2ccccc2)CC1,n,43,n,n,n,n
C[C@H]1CCCCO[C@@H](CN(C)C(=O)C2CCCCC2)[C@@H](C)CN([C@@H](C)CO)C(=O)c2cc(NC(=O)Cc3ccccc3)ccc2O1,x,1.9,n,n,n,x
COc1ccc(NC(=O)c2cc(-c3cccs3)on2)c(OC)c1,n,n,n,34,n,n
CCC(=O)N1C[C@@H](C)[C@@H](OC)CN(C)C(=O)c2cc(NC(=O)NC3CCCC3)ccc2OC[C@@H]1C,x,x,x,x,x,n
CO[C@H](CN(C)S(=O)(=O)c1cccc(Cl)c1)[C@H](C)CN([C@@H](C)CO)S(=O)(=O)c1ccc(Cl)cc1,x,n,n,n,n,n
Cc1noc(C)c1NC(=O)N(C)C[C@H]1OCCCC[C@@H](C)Oc2ccc(NC(=O)CCC(F)(F)F)cc2C(=O)N([C@H](C)CO)C[C@@H]1C,x,n,n,n,n,x
O=C(Nc1nnc(C2=COCCO2)o1)c1ccc(Cl)cc1,n,n,n,u,52.5,n
CC(C)NC(=O)N(C)C[C@@H]1Oc2ncc(C#Cc3ccccc3F)cc2C(=O)N([C@@H](C)CO)C[C@H]1C,x,n,n,n,n,n
O=C(O)CCc1nn2c3ccccc3n(CC(=O)c3ccccc3)c2nc1=O,n,x,x,x,n,n
O=C(NCc1ccc(Cl)cc1)c1cc([N+](=O)[O-])ccc1Cl,n,43.0,n,n,n,n
CCOC(=O)c1cc2c(c(-c3cccc(-c4cccc(OC)c4)c3)n1)[C@@H](CCO)N(S(=O)C(C)(C)C)C2 (some centres undefined),x,n,n,n,54.8,n
SMILES,PDI turbidity,FGF22 binding,ERp5 block,MLL AF4-AF9 inh,ARNT-TACC3 inh,FN deposit inh
COc1cccc(-c2ccc([C@@H]3[C@@H](C#N)N(C(=O)c4ccccn4)[C@@H]3CO)cc2)c1,x,n,n,n,n,n
CC(C)(C)S(=O)(=O)c1cnc(-c2ccccn2)nc1N,n,n,n,n,59,n
Cc1ccc2c(c1)c1c(n2CC(O)CNC2CCCCC2)CCCC1 (centres undefined),x,n,n,29.9,n,n
CC(C)n1c(O)c(N=NC(=O)C2COc3ccccc3O2)c2ccccc21 (centres undefined),n,n,n,39,n,x
CCC(=O)N1CC2(C1)CN(Cc1cccc(OC)c1)[C@@H](CO)c1[nH]c3cc(OC)ccc3c12,x,n,n,n,x,x
O=C(/C=C/c1ccccc1)Oc1cccc2cccnc12,n,n,n,n,47,n
COc1ccc(-c2[nH]ncc2CN2CCC(C(=O)N3CCOCC3)CC2)c(F)c1,n,n,n,n,n,n
CCN(CC)CCN1C(=O)C(=O)/C(=C(/O)c2ccc(S(=O)(=O)N3CCOCC3)cc2)C1c1ccc(C(C)C)cc1 (centres undefined),n,n,n,n,n,n
CC(C)Cc1nc2ccccc2n1CCc1ccccc1,n,43,n,n,x,n
Cc1ccc(SC2CC(=O)N(c3ccc4c(c3)OCCO4)C2=O)cc1 (centres undefined),n,43.2,n,n,n,n
C[C@H]1CN([C@@H](C)CO)S(=O)(=O)c2ccc(C3=CCCCC3)cc2O[C@H]1CN(C)C(=O)CN(C)C,x,n,n,n,x,n
O=C(C[C@@H]1CC[C@H]2[C@@H](COC[C@H](O)CN2Cc2cccc(Cl)c2)O1)NCC1CCCCC1,x,n,x,x,n,n
Cc1ccc(S(=O)(=O)N[C@H]2CC[C@@H](CC(=O)NCc3ccccc3F)O[C@@H]2CO)cc1,x,n,n,n,n,x
Cc1cc(-c2c(C)[nH]n(-c3ccc(Cl)cc3)c2=O)n[nH]1,n,x,x,x,57,n
C[C@@H]1CN([C@@H](C)CO)C(=O)Cc2cc(NC(=O)Cc3ccccc3)ccc2O[C@@H]1CN(C)C(=O)Nc1ccc(C(F)(F)F)cc1,x,n,37,n,n,x
Cc1cccc(NC(=O)CN2C(=O)S/C(=C\c3ccc(O)c([N+](=O)[O-])c3)C2=O)c1,n,44,n,n,n,n
Cc1cc(C)cc(N=c2c([N+](=O)[O-])nn(-c3ccc4c(c3)OCCO4)n2O)c1,n,n,n,n,n,n
O=C(CNc1ccc2ccccc2c1)N/N=C/c1ccc(OC(=O)/C=C/c2ccco2)cc1,n,44,n,n,n,n
Cc1cccc(N=N/C(=C\O)C(=O)c2ccc(Br)cc2)c1,n,n,n,n,n,n
Cc1cccc(OCC(=O)N2CCN(S(C)(=O)=O)CC2)c1,n,43,n,n,n,n
CC1CCN(c2nc(N3CCCCC3)nc(N3CCCCC3)n2)CC1,n,43.1,n,n,n,n
